Consider 3 molecules from ChEMBL document CHEMBL4196091 (Eur J Med Chem, 2018).

SMILES strings stand for the structures. Activity calls are given as the source filed them. The calls are words filed in the database; no cut-off is given here. Bounds are passed on as bounds.

For data set [1], the system named is HT-29. Nature of the data set: Inhibition of VEGF protein secretion in human HT-29 cells assessed as VEGF protein level at 40 nM after 48 hrs by ELISA (reference value: 100%). The format is functional. Further details: scale not given: the % may be the effect or the level left. In general terms: ELISA stands for enzyme-linked immunosorbent assay.
Data set [2] has as its system A549. Nature of the data set: Cell cycle arrest in human A549 cells assessed as accumulation at sub-G0 phase at 50 nM after 24 hrs by propidium iodide staining based flow cytometry (reference value: 2 +/- 1%). The format is functional. The procedure, abridged: (§1)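 A549 cells maintained in DMEM (1 g/L glucose, 2 mM glutamine, penicillin/streptomycin/amphotericin B, 10% FBS) and treated for 24 h. Cells were then fixed, RNase-treated and stained with propidium iodide. DNA content was measured by flow cytometry to give cell-cycle phase distribution, including a sub-G1 peak. Data are means (±SD) of two experiments.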
For orientation: Flow cytometry measures light scatter and fluorescence of single cells or particles in a stream.

Data set [3] deals with HT-29. Nature of the data set: Downregulation of VEGF gene expression in human HT-29 cells assessed as VEGF mRNA level at 40 nM after 48 hrs by RT-PCR method (reference value: 100%). The format is functional. The procedure, abridged:
(§2)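 HT-29 cells were taken at 70–80% confluence and seeded at 1.5 x 10^5 per well. After 24 h they were exposed to compound for 48 h. Total RNA was isolated and TaqMan RT-qPCR run for VEGF-A, c-MYC and hTERT, normalized to β-actin. Expression is given as percent of DMSO control, with at least three measurements and one-sample t-tests.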

The test system of data set [4] is HT-29. Nature of the data set: Downregulation of hTERT gene expression in human HT-29 cells assessed as hTERT mRNA level at 40 nM after 48 hrs by RT-PCR method (reference value: 100%). The format is functional. The procedure, abridged:
as §2

The test system of data set [5] is HT-29. Nature of the data set: Downregulation of hTERT gene expression in human HT-29 cells assessed as hTERT mRNA level at 10 nM after 48 hrs by RT-PCR method (reference value: 100%). In kind it is functional. The procedure, abridged:
as §2

Data set [6] deals with HT-29. Nature of the data set: Downregulation of c-Myc gene expression in human HT-29 cells assessed as c-Myc mRNA level at 40 nM after 48 hrs by RT-PCR method (reference value: 100%). The format is functional. The procedure, abridged:
as §2

Data set [7] deals with HT-29. Nature of the data set: Inhibition of VEGF protein secretion in human HT-29 cells assessed as VEGF protein level at 10 nM after 48 hrs by ELISA (reference value: 100%). In kind it is functional. Further details: scale not given: the % may be the effect or the level left.
In data set [8] the test system is A549. Nature of the data set: Cell cycle arrest in human A549 cells assessed as accumulation at G2/M phase at 50 nM after 24 hrs by propidium iodide staining based flow cytometry (reference value: 11 +/- 4%). In kind it is functional. The gist of the method:
as §1

Data set [9] concerns HT-29. Nature of the data set: Downregulation of c-Myc gene expression in human HT-29 cells assessed as c-Myc mRNA level at 10 nM after 48 hrs by RT-PCR method (reference value: 100%). In kind it is functional. The gist of the method: as §2
Data set [10] relates to A549. Nature of the data set: Cell cycle arrest in human A549 cells assessed as accumulation at G0/G1 phase at 50 nM after 24 hrs by propidium iodide staining based flow cytometry (reference value: 73 +/- 3%). In kind it is functional. The gist of the method:
as §1

Data set [11] has as its system A549. Nature of the data set: Antiproliferative activity against human A549 cells after 2 days by MTT assay. The format is functional, cell-based. To be noted: A549, 48 h. A general note: Tetrazolium assays rely on reduction of a dye to a coloured formazan, in cell work by metabolically active cells.
Data set [12] has as its system A549. Nature of the data set: Cell cycle arrest in human A549 cells assessed as accumulation at S phase at 50 nM after 24 hrs by propidium iodide staining based flow cytometry (reference value: 15 +/- 6%). The format is functional. The gist of the method:
as §1

For data set [13], the system named is HT-29. Nature of the data set: Downregulation of VEGF gene expression in human HT-29 cells assessed as VEGF mRNA level at 10 nM after 48 hrs by RT-PCR method (reference value: 100%). The format is functional. The procedure, abridged:
as §2

A short description of data set [14]: Selectivity index, ratio of IC50 for HEK293 cells to IC50 for human MCF7 cells. To be noted: HEK293 cells versus MCF7 cells.
A short description of data set [15]: Selectivity index, ratio of IC50 for HEK293 cells to IC50 for human HT-29 cells. To be noted: HEK293 cells versus HT-29 cells.
The test system of data set [16] is HEK293. Nature of the data set: Antiproliferative activity against HEK293 cells after 2 days by MTT assay. In kind it is ADME, cell-based. The settings on record: Homo sapiens, HEK293, 48 h.
In data set [17] the test system is MCF7. Nature of the data set: Antiproliferative activity against human MCF7 cells after 2 days by MTT assay. The format is functional, cell-based. The settings on record: MCF7, 48 h.
Data set [18] in a line: Selectivity index, ratio of IC50 for HEK293 cells to IC50 for human A549 cells. The settings on record: HEK293 cells versus A549 cells.
Data set [19] relates to HT-29. Nature of the data set: Antiproliferative activity against human HT-29 cells after 2 days by MTT assay. In kind it is functional, cell-based. To be noted: HT-29, 48 h.
The subject of data set [20] is HT-29. Nature of the data set: Downregulation of VEGF gene expression in human HT-29 cells assessed as VEGF mRNA level at 3 nM after 48 hrs by RT-PCR method (reference value: 100%). In kind it is functional. The procedure, abridged: (§3)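 HT-29 cells (1.5 x 10^5 per well, six-well plate) seeded 24 h, then exposed 48 h with DMSO control; total RNA extracted, target mRNA quantified by TaqMan RT-qPCR, normalized to β-actin, expressed as percentage of control. At least three measurements; one-sample t-tests.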

The test system of data set [21] is A549. Nature of the data set: Cell cycle arrest in human A549 cells assessed as accumulation at G2/M phase at 7.5 nM after 24 hrs by propidium iodide staining based flow cytometry (reference value: 11 +/- 4%). In kind it is functional. The procedure, abridged: (§4)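 A549 cells kept in DMEM (1 g/L glucose, 2 mM glutamine, antibiotics, amphotericin B, 10% FBS), treated 24 h with compound from 10 mM DMSO stock; fixed, RNase-treated, stained with propidium iodide, DNA content read by flow cytometry for phase distribution. Average (±SD) of two experiments.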

Data set [22] has as its system A549. Nature of the data set: Cell cycle arrest in human A549 cells assessed as accumulation at sub-G0 phase at 7.5 nM after 24 hrs by propidium iodide staining based flow cytometry (reference value: 2 +/- 1%). In kind it is functional. The gist of the method:
as §4

Data set [23] deals with A549. Nature of the data set: Cell cycle arrest in human A549 cells assessed as accumulation at S phase at 7.5 nM after 24 hrs by propidium iodide staining based flow cytometry (reference value: 15 +/- 6%). The format is functional. The gist of the method: as §4
The subject of data set [24] is HT-29. Nature of the data set: Downregulation of c-Myc gene expression in human HT-29 cells assessed as c-Myc mRNA level at 3 nM after 48 hrs by RT-PCR method (reference value: 100%). The format is functional. The procedure, abridged: as §3
Data set [25] relates to HT-29. Nature of the data set: Inhibition of VEGF protein secretion in human HT-29 cells assessed as VEGF protein level at 3 nM after 48 hrs by ELISA (reference value: 100%). The format is functional. Also noted: scale not given: the % may be the effect or the level left. The procedure, abridged: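 HT-29 cells (1.5 x 10^5 per well, six-well plate) seeded 24 h, then treated 48 h with DMSO control; secreted VEGF in culture supernatant measured by human VEGF ELISA kit, expressed as percentage of control. At least three measurements.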

Data set [26] relates to HT-29. Nature of the data set: Downregulation of hTERT gene expression in human HT-29 cells assessed as hTERT mRNA level at 3 nM after 48 hrs by RT-PCR method (reference value: 100%). The format is functional. The procedure, abridged: as §3
Data set [27] has as its system A549. Nature of the data set: Cell cycle arrest in human A549 cells assessed as accumulation at G0/G1 phase at 7.5 nM after 24 hrs by propidium iodide staining based flow cytometry (reference value: 73 +/- 3%). In kind it is functional. The gist of the method:
as §4

The subject of data set [28] is A549. Nature of the data set: Cell cycle arrest in human A549 cells assessed as accumulation at G2/M phase at antiproliferative IC50 after 24 hrs by propidium iodide staining based flow cytometry. The format is functional. The gist of the method:
as §4

A word on the IC50: it is the midpoint of a concentration-inhibition curve. As to `COc1cc2c(c(OC)c1OC)-c1ccc(OC)c(=O)cc1[C@@H](NC(C)=O)CC2` [COLCHICINE], the Activity in [1] was 61%; in [2] it was 3%; in data set [3], 41%; in data set [4], 50%; in [5], greater than 100%; in data set [6], 32%. Besides, the Activity is recorded as 100% in data set [7]; 59% in data set [8]; greater than 100% in data set [9]; 27% in data set [10]; 11% in [12]; greater than 100% in data set [13]. For the same molecule, in [11], half-maximal inhibition (IC50) required 12.2 nM.

Take `CCCCCc1ccc(C(=O)N[C@H]2CCc3cc(OC)c(OC)c(OC)c3-c3ccc(OC)c(=O)cc32)cc1`: the selectivity ratio was determined as 0.3 in [14], 0.4 in data set [15] and 1.3 in data set [18]. In addition, the IC50 was determined as 1.6 nM in [16], 5.8 nM in data set [17], 1.27 nM in data set [11] and 4.2 nM in data set [19].

Regarding `COc1cc2c(c(OC)c1OC)-c1ccc(OC)c(=O)cc1[C@@H](NC(=O)CF)CC2`, the Activity in data set [20] is reported as greater than 100%; in [21], 60%; in data set [22], 2%; in data set [23] it was 15%; in [24], greater than 100%; in data set [25], 88%. Also, the Activity in [26] is listed as greater than 100%; in [27] it was 25%. Also, the IC50 in [16] stood at 7.1 nM; in [17] it was 7.3 nM; in data set [11], 7.83 nM; in data set [19], 4.7 nM. In data set [28], the result was Active.
